The results in this text go back to ChEMBL document CHEMBL1157526, “Development of novel beta-amyloid probes based on 3,5-diphenyl-1,2,4-oxadiazole” (Bioorg Med Chem, 2008).

Data set [1] is described as follows: Displacement of [125I]IMPY from amyloid beta (1-42) aggregates. The method, boiled down: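 Synthetic Aβ(1–42) dissolved at 0.25 mg/mL in 10 mM sodium phosphate, 1 mM EDTA, pH 7.4, aggregated 42 h at 37 °C with gentle constant shaking. Competition against [125I]IMPY (2200 Ci/mmol, >95% radiochemical purity). Filter-bound radioactivity gamma-counted, specific binding under 15% of total. IC50 from displacement curves, Ki by Cheng-Prusoff. Mean ± SEM of 3–6 independent experiments.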
In general terms: Loss of bound radioactivity is the signal in a displacement assay; it reports binding, not function.

Data set [2] concerns Blood. Put plainly: Biodistribution in ddY mouse blood at 0.5 uCi, iv after 2 mins. The class given is ADME, organism-based. The settings on record: in vivo. The essentials:
(§1)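 Normal male-unspecified ddY mice (5-week-old, 22–25 g) given radioiodinated ligand by tail-vein injection, killed at set times post-injection. Organs removed and weighed, radioactivity counted in a gamma counter. Expressed as % injected dose per gram, stomach as % injected dose per organ. Mean (s.d.) of 3–5 animals per time point.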

In data set [3] the test system is Liver. Put plainly: Biodistribution in ddY mouse liver at 0.5 uCi, iv after 2 mins. The class given is ADME, organism-based. The settings on record: in vivo. The method, boiled down: as §1
Data set [4] deals with Kidney. Put plainly: Biodistribution in ddY mouse kidney at 0.5 uCi, iv after 2 mins. The settings on record: in vivo. Format: ADME, organism-based. The method, boiled down:
as §1

In data set [5] the test system is Intestine. Kind of data set: Biodistribution in ddY mouse intestine at 0.5 uCi, iv after 2 mins. Particulars: in vivo. The class given is ADME, organism-based. The method, boiled down: as §1
In data set [6] the test system is Spleen. Put plainly: Biodistribution in ddY mouse spleen at 0.5 uCi, iv after 2 mins. Format: ADME, organism-based. The settings on record: in vivo. The method, boiled down: as §1
The subject of data set [7] is Heart. Kind of data set: Biodistribution in ddY mouse heart at 0.5 uCi, iv after 2 mins. The class given is ADME, organism-based. The settings on record: in vivo. The method, boiled down: as §1
Data set [8] concerns Stomach. Put plainly: Biodistribution in ddY mouse stomach at 0.5 uCi, iv after 2 mins. Format: ADME, organism-based. Particulars: in vivo. The essentials:
as §1

For data set [9], the system named is Brain. Put plainly: Biodistribution in ddY mouse brain at 0.5 uCi, iv after 2 mins. The class given is ADME, organism-based. The settings on record: in vivo. The method, boiled down:
as §1

In data set [10] the test system is Blood. Put plainly: Biodistribution in ddY mouse blood at 0.5 uCi, iv after 10 mins. The class given is ADME, organism-based. The settings on record: in vivo. The method, boiled down:
as §1

Data set [11] concerns Liver. Kind of data set: Biodistribution in ddY mouse liver at 0.5 uCi, iv after 10 mins. The class given is ADME, organism-based. The settings on record: in vivo. The method, boiled down:
as §1

Data set [12] concerns Kidney. Kind of data set: Biodistribution in ddY mouse kidney at 0.5 uCi, iv after 10 mins. The class given is ADME, organism-based. Particulars: in vivo. The method, boiled down:
as §1

The subject of data set [13] is Intestine. Kind of data set: Biodistribution in ddY mouse intestine at 0.5 uCi, iv after 10 mins. Format: ADME, organism-based. Particulars: in vivo. The method, boiled down: as §1
The subject of data set [14] is Spleen. Kind of data set: Biodistribution in ddY mouse spleen at 0.5 uCi, iv after 10 mins. Particulars: in vivo. Format: ADME, organism-based. The method, boiled down:
as §1

The test system of data set [15] is Pancreas. Put plainly: Biodistribution in ddY mouse pancreas at 0.5 uCi, iv after 10 mins. The class given is ADME, organism-based. Particulars: in vivo. The essentials: as §1
Data set [16] relates to Heart. Put plainly: Biodistribution in ddY mouse heart at 0.5 uCi, iv after 10 mins. The class given is ADME, organism-based. The settings on record: in vivo. The essentials:
as §1

Data set [17] deals with Stomach. Put plainly: Biodistribution in ddY mouse stomach at 0.5 uCi, iv after 10 mins. The class given is ADME, organism-based. The settings on record: in vivo. The essentials:
as §1

The subject of data set [18] is Brain. Put plainly: Biodistribution in ddY mouse brain at 0.5 uCi, iv after 10 mins. The class given is ADME, organism-based. Particulars: in vivo. The method, boiled down:
as §1

For data set [19], the system named is Blood. Put plainly: Biodistribution in ddY mouse blood at 0.5 uCi, iv after 30 mins. The class given is ADME, organism-based. The settings on record: in vivo, 0.5 h. The essentials: as §1
Data set [20] deals with Liver. Put plainly: Biodistribution in ddY mouse liver at 0.5 uCi, iv after 30 mins. The class given is ADME, organism-based. Particulars: in vivo, 0.5 h. The essentials: as §1
Data set [21] deals with Kidney. Put plainly: Biodistribution in ddY mouse kidney at 0.5 uCi, iv after 30 mins. Particulars: in vivo, 0.5 h. Format: ADME, organism-based. The essentials: as §1
In data set [22] the test system is Intestine. Put plainly: Biodistribution in ddY mouse intestine at 0.5 uCi, iv after 30 mins. The settings on record: in vivo, 0.5 h. Format: ADME, organism-based. The essentials: as §1
The subject of data set [23] is Spleen. Put plainly: Biodistribution in ddY mouse spleen at 0.5 uCi, iv after 30 mins. Format: ADME, organism-based. Particulars: in vivo, 0.5 h. The essentials: as §1
The test system of data set [24] is Pancreas. Kind of data set: Biodistribution in ddY mouse pancreas at 0.5 uCi, iv after 30 mins. The class given is ADME, organism-based. Particulars: in vivo, 0.5 h. The method, boiled down: as §1
Data set [25] relates to Heart. Put plainly: Biodistribution in ddY mouse heart at 0.5 uCi, iv after 30 mins. Format: ADME, organism-based. Particulars: in vivo, 0.5 h. The essentials: as §1
The test system of data set [26] is Stomach. Kind of data set: Biodistribution in ddY mouse stomach at 0.5 uCi, iv after 30 mins. Format: ADME, organism-based. Particulars: in vivo, 0.5 h. The method, boiled down:
as §1

The test system of data set [27] is Brain. Put plainly: Biodistribution in ddY mouse brain at 0.5 uCi, iv after 30 mins. Format: ADME, organism-based. The settings on record: in vivo, 0.5 h. The essentials:
as §1

Data set [28] has as its system Blood. Kind of data set: Biodistribution in ddY mouse blood at 0.5 uCi, iv after 60 mins. The class given is ADME, organism-based. The settings on record: in vivo, 1 h. The method, boiled down:
as §1

Data set [29] relates to Liver. Put plainly: Biodistribution in ddY mouse liver at 0.5 uCi, iv after 60 mins. The class given is ADME, organism-based. The settings on record: in vivo, 1 h. The essentials: as §1
Data set [30] concerns Kidney. Put plainly: Biodistribution in ddY mouse kidney at 0.5 uCi, iv after 60 mins. Format: ADME, organism-based. The settings on record: in vivo, 1 h. The essentials:
as §1

Data set [31] concerns Intestine. Kind of data set: Biodistribution in ddY mouse intestine at 0.5 uCi, iv after 60 mins. The settings on record: in vivo, 1 h. Format: ADME, organism-based. The method, boiled down: as §1
Data set [32] deals with Spleen. Kind of data set: Biodistribution in ddY mouse spleen at 0.5 uCi, iv after 60 mins. The class given is ADME, organism-based. The settings on record: in vivo, 1 h. The method, boiled down: as §1
For data set [33], the system named is Pancreas. Put plainly: Biodistribution in ddY mouse pancreas at 0.5 uCi, iv after 60 mins. Particulars: in vivo, 1 h. Format: ADME, organism-based. The method, boiled down: as §1
For data set [34], the system named is Heart. Put plainly: Biodistribution in ddY mouse heart at 0.5 uCi, iv after 60 mins. The class given is ADME, organism-based. The settings on record: in vivo, 1 h. The essentials:
as §1

Data set [35] relates to Stomach. Put plainly: Biodistribution in ddY mouse stomach at 0.5 uCi, iv after 60 mins. Format: ADME, organism-based. The settings on record: in vivo, 1 h. The essentials: as §1
In data set [36] the test system is Brain. Put plainly: Biodistribution in ddY mouse brain at 0.5 uCi, iv after 60 mins. The class given is ADME, organism-based. Particulars: in vivo, 1 h. The method, boiled down:
as §1

The test system of data set [37] is Pancreas. Kind of data set: Biodistribution in ddY mouse pancreas at 0.5 uCi, iv after 2 mins. The class given is ADME, organism-based. The settings on record: in vivo. The essentials:
as §1

Each structure is given as a SMILES string.

As to `Nc1ccc(-c2nc(-c3ccc(I)cc3)no2)cc1`, the Ki (in general, the dissociation constant of the complex between target and ligand, obtained from inhibition or displacement) in [1] was found to be 14.2 nM.

With `CNc1ccc(-c2nc(-c3ccc([125I])cc3)no2)cc1`, the Drug uptake in [2] is 3.54 % ID/g; in data set [3] it was 14.62 % ID/g; in data set [4], 9.53 % ID/g; in [5], 1.36 % ID/g; in data set [6] it was 4.58 % ID/g; in data set [7], 9.51 % ID/g. Moreover, the Drug uptake in [8] stood at 1.08 % ID/organ; in data set [9] it was 1.44 % ID/g; in [10], 1.84 % ID/g; in data set [11], 12.37 % ID/g; in [12], 5.3 % ID/g; in data set [13], 2.83 % ID/g. Moreover, the Drug uptake worked out at 4.7 % ID/g in data set [14]; 3.91 % ID/g in data set [15]; 3.05 % ID/g in [16]; 2.32 % ID/organ in data set [17]; 1.98 % ID/g in [18]; 1.52 % ID/g in data set [19]. Also, the Drug uptake is 8.53 % ID/g in data set [20]; 3.39 % ID/g in [21]; 5.67 % ID/g in [22]; 2.84 % ID/g in data set [23]; 3.06 % ID/g in data set [24]; 1.68 % ID/g in data set [25]. Moreover, the Drug uptake was 4.89 % ID/organ in data set [26]; 2.56 % ID/g in data set [27]; 1.54 % ID/g in data set [28]; 7.3 % ID/g in data set [29]; 3.02 % ID/g in [30]; 8.46 % ID/g in data set [31]. In addition, the Drug uptake in data set [32] was found to be 2.14 % ID/g; in data set [33], 1.88 % ID/g; in data set [34], 1.27 % ID/g; in [35], 7.38 % ID/organ; in [36], 2.7 % ID/g; in data set [37], 3.34 % ID/g.

As for `COc1ccc(-c2nc(-c3ccc([125I])cc3)no2)cc1`, the Drug uptake in data set [2] was found to be 1.96 % ID/g; in data set [3], 11.92 % ID/g; in data set [4], 8.77 % ID/g; in [5], 1.7 % ID/g; in [6], 4.41 % ID/g; in [7] it was 11.3 % ID/g. Besides, the Drug uptake in data set [8] turned out to be 0.62 % ID/organ; in data set [9], 2.06 % ID/g; in [10], 1.63 % ID/g; in [11] it was 9.35 % ID/g; in data set [12], 6.22 % ID/g; in data set [13], 3.53 % ID/g. Further, the Drug uptake in data set [14] came to 3.62 % ID/g; in data set [15], 4.94 % ID/g; in data set [16], 4.44 % ID/g; in [17] it was 1.64 % ID/organ; in data set [18], 2.76 % ID/g; in data set [19], 1.23 % ID/g. Further, the Drug uptake in [20] was found to be 6.13 % ID/g; in data set [21] it was 3.85 % ID/g; in data set [22] it was 6.62 % ID/g; in data set [23], 2.13 % ID/g; in [24], 2.84 % ID/g; in data set [25], 1.84 % ID/g. In addition, the Drug uptake in data set [26] was 2.46 % ID/organ; in data set [27] it was 2.82 % ID/g; in [28], 1.12 % ID/g; in data set [29], 4.44 % ID/g; in data set [30], 2.95 % ID/g; in data set [31], 8.21 % ID/g. For the same compound, the Drug uptake was 1.34 % ID/g in data set [32]; 1.45 % ID/g in [33]; 1.35 % ID/g in [34]; 3.16 % ID/organ in data set [35]; 2.01 % ID/g in data set [36]; 4.55 % ID/g in data set [37].

As to `CNc1ccc(-c2nc(-c3ccc(I)cc3)no2)cc1`, the Ki in data set [1] worked out at 14.3 nM.
